Shown are actives, neighbours in structure and some others; about 1.5% of the full set was active somewhere.
CCR6 antag: blocks CCL20-driven beta-arrestin recruitment at human CCR6. hit rate 0.49% among 340,000. inhibition, % at 20 µM. CHO-K1 CCR6 PathHunter beta-arrestin, luminescence, CCL20-stimulated. P51684. AID 493098;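 active = compounds whose inhibition of the agonist-driven luminescence signal at 20 µM reaches about 50%, limit read from the data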;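 also: cells stimulated with CCL20 at 14 nM final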
EBI2 block: antagonists of human EBI2 receptor; P32249; EBI2 beta-arrestin recruitment, luminescence, 7a,25-OHC stimulated; inhibition, % at 5 µM; hit rate 0.81% among 360,000; in the data active = inhibition above about 38%;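 also: enzyme fragment complementation signal reports receptor beta-arrestin coupling in cells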
Target sequence (P32249 whole entry, looked up, the tested form may be a part): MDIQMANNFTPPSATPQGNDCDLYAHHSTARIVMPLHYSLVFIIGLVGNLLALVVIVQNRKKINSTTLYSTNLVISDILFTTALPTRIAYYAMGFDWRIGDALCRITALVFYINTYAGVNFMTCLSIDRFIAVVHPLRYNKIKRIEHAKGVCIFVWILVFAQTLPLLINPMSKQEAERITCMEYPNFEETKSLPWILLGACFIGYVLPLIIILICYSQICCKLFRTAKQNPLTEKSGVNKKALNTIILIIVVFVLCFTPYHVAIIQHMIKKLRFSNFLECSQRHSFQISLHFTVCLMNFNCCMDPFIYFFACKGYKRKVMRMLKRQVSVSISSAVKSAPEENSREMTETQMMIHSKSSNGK
CXCR6 block: blocks human CXCR6 beta-arrestin recruitment; O00574; CHO-K1 PathHunter CXCR6 beta-arrestin, luminescence; inhibition, % at 20 µM; hit rate 0.36% among 360,000; in the data active = inhibition above about 34%, passing the limit was not always enough;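 also: antagonist mode with CXCL16 agonist at 10 nM final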
APJ ag: APJ receptor agonism; CHO-K1 APJ PathHunter beta-arrestin, luminescence; 0% DMSO wells, 100% apelin; AID 2520; activation, % at 20 µM; hit rate 0.11% among 330,000;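 active = activation more than six SD over the plate average, tested at 20 µM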
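Test system – PathHunter CHO-K1 APJ (AGTRL-1) beta-arrestin reporter cells · Input – 1000 cells/well · Compound – single test compound dose, 20 µM final, 1% DMSO · Times – compound stimulation 90 min at 25 °C, detection 60 min · Technique – beta-gal luminescence · Read-out basis – APJ–arrestin association signal · Control set – negative DMSO alone, positive Apelin-13 at 10 nM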
APJ antagonist: blocks the human apelin receptor APJ; hit rate 0.32% among 330,000; P35414; AID 2521; inhibition, % at 20 µM; CHO-K1 APJ beta-arrestin complementation, luminescence;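 active = inhibition above about 40% at 20 µM, limit read from the data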;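 also: cells challenged with 10 nM apelin-13 agonist together with compound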
APJ antag confirm: confirmation of human APJ apelin receptor antagonists; APJ beta-arrestin recruitment, luminescence, antagonist mode; hit rate 66% among 950; inhibition, % at 20 µM; shares compounds with APJ antagonist; in the data active = inhibition above about 50%
A number is an active result.

Results for Cc1ccc(Nc2nnc(SCC(=O)NCC3CCCO3)s2)cc1C (configuration not stated) ?
CCR6 antag: inactive; EBI2 block: inactive; CXCR6 block: inactive; APJ ag: inactive; APJ antagonist: inactive

Results for Cc1ccc(S(=O)(=O)Nc2cccc3cccnc23)c([N+](=O)[O-])c1 ?
CCR6 antag: inactive; EBI2 block: inactive; CXCR6 block: inactive; APJ ag: inactive; APJ antagonist: 58.4; APJ antag confirm: 55.8

What do the screens show for `O=C(Cc1cccs1)NCc1ccccc1Br`?
CCR6 antag: inactive; EBI2 block: inactive; CXCR6 block: inactive; APJ ag: inactive; APJ antagonist: inactive

What do the screens show for `Cc1cc2oc(=O)cc(CN3CCN(c4ccccc4)CC3)c2cc1Cl`?
EBI2 block: inactive; CXCR6 block: inactive

What do the screens show for `CCN(CC)c1nc(C)c(C(=S)Nc2cc([N+](=O)[O-])ccc2Cl)s1`?
CCR6 antag: 57; EBI2 block: inactive; CXCR6 block: 42; APJ ag: inactive; APJ antagonist: 40; APJ antag confirm: 100

How did O=C(NNC(=S)NC(=O)C12CC3CC(CC(C3)C1)C2)c1ccncc1 do in these assays?
CCR6 antag: 50.7; EBI2 block: inactive; CXCR6 block: inactive; APJ ag: inactive; APJ antagonist: inactive

How did C=CCOc1ccc(Br)cc1CNC(C)(C)C do in these assays?
CCR6 antag: inactive; EBI2 block: inactive; CXCR6 block: inactive; APJ ag: inactive; APJ antagonist: inactive

How did C=CCn1c(SCC(=O)Nc2ccc(N3CCOCC3)cc2)nc2ccccc2c1=O do in these assays?
CCR6 antag: inactive; EBI2 block: inactive; CXCR6 block: inactive; APJ ag: inactive; APJ antagonist: inactive

How did O=C1CN(C(=O)c2ccc(Cl)c([N+](=O)[O-])c2)c2ccccc2N1 do in these assays?
CCR6 antag: inactive; EBI2 block: inactive; CXCR6 block: inactive; APJ ag: inactive; APJ antagonist: 41; APJ antag confirm: inactive

Results for CSc1ncccc1C(=O)OCC(=O)c1ccc(S(=O)(=O)N2CCCCC2)cc1 ?
CCR6 antag: inactive; EBI2 block: inactive; CXCR6 block: inactive; APJ ag: inactive; APJ antagonist: 46.0; APJ antag confirm: inactive

How did COC(=O)c1ccc(CSc2nc3sc4c(c3c(=O)n2C)CCCC4)o1 do in these assays?
CCR6 antag: inactive; EBI2 block: inactive; CXCR6 block: inactive; APJ ag: inactive; APJ antagonist: inactive

Results for Cc1ccc(-c2cc3c(nn2)-c2ccccc2C3=O)cc1 ?
CCR6 antag: inactive; EBI2 block: 60; CXCR6 block: inactive; APJ ag: inactive; APJ antagonist: 43; APJ antag confirm: 147

What do the screens show for `CNC(=O)c1nnsc1S(=O)(=O)c1ccc(Cl)cc1`?
CCR6 antag: 77.1; EBI2 block: inactive; CXCR6 block: 63.5; APJ ag: inactive; APJ antagonist: 46.6; APJ antag confirm: 70.5

What do the screens show for `Cc1ccc(SSc2cc(C)ccc2N)c(N)c1`?
CCR6 antag: inactive; EBI2 block: inactive; CXCR6 block: inactive; APJ ag: inactive; APJ antagonist: 45; APJ antag confirm: 127

Results for O=C(/C=C/c1ccco1)OCC(=O)N1CCCCC1 ?
CCR6 antag: inactive; EBI2 block: inactive; CXCR6 block: inactive; APJ ag: inactive; APJ antagonist: inactive

How did CCN(CC)CC(=O)c1ccc(-c2ccccc2)cc1 do in these assays?
CCR6 antag: 72; EBI2 block: inactive; CXCR6 block: inactive; APJ ag: inactive; APJ antagonist: 94; APJ antag confirm: 114

What do the screens show for `COc1ccc(CC(=O)OC(C)C(=O)NCc2ccc3c(c2)OCO3)cc1OC` (configuration not stated)?
CCR6 antag: inactive; EBI2 block: inactive; CXCR6 block: inactive; APJ ag: inactive; APJ antagonist: 40.9; APJ antag confirm: inactive

How did CC(=O)c1ccc(N=C2C(=O)Nc3ccccc32)cc1 do in these assays?
CCR6 antag: inactive; EBI2 block: inactive; CXCR6 block: 69; APJ ag: inactive; APJ antagonist: 104; APJ antag confirm: 155

How did COc1cc(C(=O)N2CCN(c3cccc(C)c3C)CC2)cc(OC)c1OC do in these assays?
CCR6 antag: inactive; EBI2 block: inactive; CXCR6 block: inactive; APJ ag: inactive; APJ antagonist: 49.8; APJ antag confirm: inactive

How did CC(C)(C)c1ccc(C(=O)NCc2nnc(SCC(=O)NCC3CCCO3)o2)cc1 (configuration not stated) do in these assays?
CCR6 antag: inactive; EBI2 block: inactive; CXCR6 block: inactive; APJ ag: inactive; APJ antagonist: inactive

Results for Cc1cc(=O)n2[nH]c(=O)c(N=Nc3ccccc3)c2[nH]1 ?
CCR6 antag: inactive; EBI2 block: inactive; CXCR6 block: inactive; APJ ag: inactive; APJ antagonist: inactive

Results for N#Cc1ccccc1CSCCNC(=O)Cc1c(F)cccc1Cl ?
CCR6 antag: inactive; EBI2 block: inactive; CXCR6 block: inactive; APJ ag: inactive; APJ antagonist: inactive

Results for Cc1cccc(N=C2C(=O)Nc3c(Cl)cccc32)c1 ?
CCR6 antag: 65; EBI2 block: inactive; CXCR6 block: inactive; APJ ag: inactive; APJ antagonist: 63; APJ antag confirm: 136

How did COc1ccc(C=C(C#N)C(=O)c2ccccc2)cc1 do in these assays?
EBI2 block: inactive; CXCR6 block: inactive

What do the screens show for `Cc1nc2c(=O)[nH]c3ccccc3c2o1`?
CCR6 antag: inactive; EBI2 block: inactive; CXCR6 block: inactive; APJ ag: inactive; APJ antagonist: inactive

What do the screens show for `CC1(C(=O)NC(=S)NNC(=O)c2ccncc2)CCCCC1`?
CCR6 antag: inactive; EBI2 block: inactive; CXCR6 block: inactive; APJ ag: inactive; APJ antagonist: inactive

What do the screens show for `CCc1nnc(NC(=O)CCNC(=O)c2ccco2)s1`?
CCR6 antag: inactive; EBI2 block: inactive; CXCR6 block: inactive; APJ ag: inactive; APJ antagonist: inactive

What do the screens show for `COC(=O)c1ccc(CNC(=O)c2ccc3c(c2)S(=O)(=O)N=C2CCCCCN23)cc1`?
CCR6 antag: inactive; EBI2 block: inactive; CXCR6 block: inactive; APJ ag: inactive; APJ antagonist: inactive

How did C[C@@H]1CN([C@@H](C)CO)C(=O)CCCn2nncc2CO[C@H]1CN(C)C(=O)C1CC1 do in these assays?
EBI2 block: inactive; CXCR6 block: inactive

Results for Cc1cccn2c(=O)c3cc(C(=O)NC4CCCC4)c(=N)n(Cc4ccc(F)cc4)c3nc12 ?
CCR6 antag: inactive; EBI2 block: inactive; CXCR6 block: inactive; APJ ag: inactive; APJ antagonist: inactive

What do the screens show for `C/C(=N\NC(=O)c1cc(Br)ccc1O)c1ccccn1`?
CCR6 antag: 54.1; EBI2 block: inactive; CXCR6 block: inactive; APJ ag: inactive; APJ antagonist: 44.1; APJ antag confirm: inactive

What do the screens show for `C[C@H]1CN([C@@H](C)CO)C(=O)CCCn2nncc2CO[C@H]1CN(C)S(=O)(=O)c1cccc(F)c1`?
EBI2 block: inactive; CXCR6 block: inactive

Bioassay records from PubChem BioAssay.
